Hit rate of the full screen: of about 340,000 compounds, about 1,100 (0.32%) were called active. Shown is part of a subset that was picked to be rich in actives. Unmarked numbers belong to inactive results.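 How the source made its calls: active means inhibition above a set limit, near 3 SD of compounds lacking own fluorescence (cut at about 54% in these data); inactive means the rest.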
System: beta-arrestin 1 C-terminal peptide binding to AP2 beta2-adaptin appendage (human)
Test: inhibitors of beta-arrestin/AP2 binding, primary screen, biochemical, GPCR trafficking, flow cytometry (AID 504490);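 further: plate controls were DMSO wells for no effect and 5 µM unlabelled arrestin peptide for full effect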
Conditions: FITC-arrestin peptide / GST-AP2 beads, at 10 µM, active compounds read high, AP2 beta2 appendage carries R879A mutation
Outline: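 System: GST-AP2 R879A bound to glutathione beads, E. coli-expressed. Also added: 50 nM FITC-arrestin peptide. Schedule: compound with beads 12 min RT, then probe 1 h RT. Signal: bead flow cytometry, FITC channel. Read-out basis: percent response.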

Compound	inhibition
Cc1cccc(Nc2ccccc2C(=O)NCc2ccco2)c1C	99.8% (active)
Cc1ccc(CC2C(=O)N(c3ccc(F)cc3)C(=O)C2C)cc1 (stereo not given)	-10.9%
CC(C)Cn1c(N)c(C(=O)COC(=O)CN2C(=O)C3CC=CCC3C2=O)c(=O)n(C)c1=O (stereo not given)	1.01%
O=C(CNC(=O)c1ccc(Br)o1)Nc1ccccc1	7.78%
CCc1ccc(N(CC(=O)Nc2sc3c(c2C(=O)OC)CCCC3)S(C)(=O)=O)cc1	-5.8%
CCC(C)NC(=O)C1CCC(=O)N1Cc1ccc(C)cc1 (stereo not given)	3.49%
Cn1ccsc1=NC(=O)c1cc(S(=O)(=O)N2CCOCC2)ccc1Cl	-5.18%
CCOC(=O)c1sc(NC(=O)CSc2nc(O)c(Cc3ccccc3)c(=O)[nH]2)nc1C	45.5%
CCCc1ccc(-c2csc(NC(=O)Cc3cccs3)n2)cc1	86.3% (active)
O=C(Nc1nc(-c2ccco2)c(-c2ccco2)s1)c1ccco1	8.21%
O=CN1CCN(C(=O)c2ccc3c(c2)OCO3)CC1	-7.77%
Cc1cc(C)cc(Oc2nc3c(C)cccn3c(=O)c2/C=C(\C#N)C(=O)NC2CCS(=O)(=O)C2)c1 (stereo not given)	77.2% (active)
Cc1ccc(S(=O)(=O)/N=C(/Nc2ccccn2)c2ccc(Cl)cc2)cc1	70.7% (active)
CC(=O)Nc1ccc(NC(=O)CSC2=NS(=O)(=O)c3ccccc3N2)cc1	22%
CCC(C(=O)OC)n1cnc2c(oc3ccccc32)c1=O (stereo not given)	54.6% (active)
O=[N+]([O-])c1ccccc1N/N=C1\CCc2ccccc21	-6.42%
O=S(=O)(c1ccccc1)N(Cc1cccc(F)c1)c1ccccc1	6.33%
C=CCOc1c(CNn2cn[nH]c2=S)cccc1OC	0.65%
CCN(CC(=O)NCc1ccco1)S(=O)(=O)c1ccc(F)cc1	24.4%
Cc1ccc(S(=O)(=O)N2CCN(C(=O)N3CCOCC3)CC2)c(C)c1	17.1%
Cc1ccccc1Cn1c2ccccc2c2cnn(CC(=O)NCc3ccco3)c(=O)c21	-0.8%
COc1ccc(CN2CCN(C(=O)CCC(=O)Nc3nnc(C(C)C)s3)CC2)cc1F	17.3%
CC(C)(C)c1ccc(C(=O)NCCn2c(N)c(C#N)c3nc4ccccc4nc32)cc1	94.7% (active)
COc1ccc([C@H]2CC(=O)C=C(c3ccc(C)cc3)C2)cc1	18.7%
COc1cc(C2/C(=C(\O)c3ccc4c(c3)CC(C)O4)C(=O)C(=O)N2c2nnc(C)s2)cc(OC)c1OC (stereo not given)	18.6%
O=C(c1ccc(Cl)s1)N(Cc1nnc(-c2ccccc2Cl)o1)C1CC1	-9.93%
Cc1cc(C)c(-c2c(O)c3ccccc3n(C)c2=O)c(C)c1	3.35%
COC(=O)CN1C(=O)[C@H]2[C@@H](/C=C/c3ccccc3)N3C(=O)CN(Cc4ccccc4)C(=O)[C@@]3(Cc3ccccc3)[C@H]2C1=O	-5.14%
O=C(NCCN1CCOC1=O)C1CCC(=O)N(CCc2ccc(Cl)cc2)C1 (stereo not given)	-10.1%
CCC(C)NC(=O)c1nn(C)c(=O)c2ccccc12 (stereo not given)	-22%

Source: PubChem BioAssay AID504490 (NMMLSC, 2011)
